Laboratory results taken from ChEMBL document CHEMBL2424619, “Small-molecule ligands of methyl-lysine binding proteins: optimization of selectivity for L3MBTL3” (J Med Chem, 2013).

Columns and labels:
PHD finger protein 23 = PHD finger protein 23 (Homo sapiens, UniProt Q9BUL5); assay: Inhibition of PHF23 (unknown origin) after 30 mins by AlphaScreen assay
Summary of the method: (§1)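 AlphaScreen competition with histone peptide. Compounds in 3-fold, 10-point dilutions, top 10 or 30 μM; buffer 20 mM Tris pH 8.0, 25 mM NaCl, 2 mM DTT, 0.05% Tween-20. Protein-peptide mix 30 min RT, then streptavidin donor plus nickel-chelate acceptor beads (GST acceptor beads for GST-tagged PHF23, JARID1A) 30 min RT dark. Protein-free His6-biotin peptide counterscreen.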

[1] = molecular target: T1, E3 ubiquitin-protein ligase UHRF1 (Homo sapiens, UniProt Q96T88); assay: Inhibition of UHRF1 (unknown origin) after 30 mins by AlphaScreen assay
T1 sequence (Q96T88 whole entry): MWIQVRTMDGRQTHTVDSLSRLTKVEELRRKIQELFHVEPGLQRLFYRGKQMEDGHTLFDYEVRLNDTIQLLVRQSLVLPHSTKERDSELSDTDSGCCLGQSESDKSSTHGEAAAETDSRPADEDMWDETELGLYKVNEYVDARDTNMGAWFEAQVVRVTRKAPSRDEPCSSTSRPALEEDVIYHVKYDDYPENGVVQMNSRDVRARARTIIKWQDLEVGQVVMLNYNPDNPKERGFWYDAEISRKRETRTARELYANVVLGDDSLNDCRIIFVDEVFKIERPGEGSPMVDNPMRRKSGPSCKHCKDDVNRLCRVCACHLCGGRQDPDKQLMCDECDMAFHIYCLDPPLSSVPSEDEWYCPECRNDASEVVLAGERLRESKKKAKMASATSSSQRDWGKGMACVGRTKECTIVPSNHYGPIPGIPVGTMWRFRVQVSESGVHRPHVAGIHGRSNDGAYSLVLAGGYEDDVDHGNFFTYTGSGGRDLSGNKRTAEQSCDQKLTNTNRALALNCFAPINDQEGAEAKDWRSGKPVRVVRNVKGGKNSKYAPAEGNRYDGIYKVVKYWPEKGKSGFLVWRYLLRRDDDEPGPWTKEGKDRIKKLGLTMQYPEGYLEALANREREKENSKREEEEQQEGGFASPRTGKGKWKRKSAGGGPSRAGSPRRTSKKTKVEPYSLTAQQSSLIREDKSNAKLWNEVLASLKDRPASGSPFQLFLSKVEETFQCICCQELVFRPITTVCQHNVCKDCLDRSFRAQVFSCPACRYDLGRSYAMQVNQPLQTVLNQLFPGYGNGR
Summary of the method: as §1, with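 “dark. […]” for “dark.”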

[2] = molecular target: MBT domain-containing protein 1 (Homo sapiens, UniProt Q05BQ5); assay: Inhibition of MBTD1 (unknown origin) after 30 mins by AlphaScreen assay; summary of the method: as §1
[3] = molecular target: T2, Chromobox protein homolog 7 (Homo sapiens, UniProt O95931); assay: Inhibition of CBX7 (unknown origin) after 30 mins by AlphaScreen assay; summary of the method: as §1
T2 sequence (O95931 whole entry): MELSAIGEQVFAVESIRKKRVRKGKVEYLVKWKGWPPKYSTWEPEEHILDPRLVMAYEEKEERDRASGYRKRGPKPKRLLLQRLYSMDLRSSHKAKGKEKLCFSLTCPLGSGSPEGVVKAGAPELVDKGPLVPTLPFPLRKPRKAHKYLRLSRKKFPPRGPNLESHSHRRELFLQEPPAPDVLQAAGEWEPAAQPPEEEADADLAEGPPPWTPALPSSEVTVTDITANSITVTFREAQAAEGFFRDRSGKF

[4] = molecular target: T3, Lethal(3)malignant brain tumor-like protein 4 (Homo sapiens, UniProt Q8NA19); assay: Inhibition of L3MBTL4 (unknown origin) after 30 mins by AlphaScreen assay; summary of the method: as §1
T3 sequence (Q8NA19 whole entry): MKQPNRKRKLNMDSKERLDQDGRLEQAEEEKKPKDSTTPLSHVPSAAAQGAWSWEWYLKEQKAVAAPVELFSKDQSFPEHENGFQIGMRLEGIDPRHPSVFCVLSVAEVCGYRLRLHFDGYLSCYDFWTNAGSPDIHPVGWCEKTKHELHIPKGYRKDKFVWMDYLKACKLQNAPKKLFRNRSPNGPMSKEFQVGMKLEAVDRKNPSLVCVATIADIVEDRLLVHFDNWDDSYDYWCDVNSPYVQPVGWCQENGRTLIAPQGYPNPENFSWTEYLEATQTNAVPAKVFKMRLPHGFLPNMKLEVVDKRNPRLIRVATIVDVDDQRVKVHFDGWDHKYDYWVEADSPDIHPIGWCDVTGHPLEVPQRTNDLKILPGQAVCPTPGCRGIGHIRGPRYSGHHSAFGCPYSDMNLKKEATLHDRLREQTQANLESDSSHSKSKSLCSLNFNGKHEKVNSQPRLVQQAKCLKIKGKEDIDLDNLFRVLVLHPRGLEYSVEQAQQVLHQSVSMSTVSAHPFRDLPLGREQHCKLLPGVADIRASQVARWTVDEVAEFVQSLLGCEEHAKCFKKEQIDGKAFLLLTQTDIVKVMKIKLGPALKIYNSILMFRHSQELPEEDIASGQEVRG

[5] = molecular target: T4, Lethal(3)malignant brain tumor-like protein 3 (Homo sapiens, UniProt Q96JM7); assay: Inhibition of L3MBTL3 (unknown origin) after 30 mins by AlphaScreen assay; summary of the method: as §1
T4 sequence (Q96JM7 whole entry): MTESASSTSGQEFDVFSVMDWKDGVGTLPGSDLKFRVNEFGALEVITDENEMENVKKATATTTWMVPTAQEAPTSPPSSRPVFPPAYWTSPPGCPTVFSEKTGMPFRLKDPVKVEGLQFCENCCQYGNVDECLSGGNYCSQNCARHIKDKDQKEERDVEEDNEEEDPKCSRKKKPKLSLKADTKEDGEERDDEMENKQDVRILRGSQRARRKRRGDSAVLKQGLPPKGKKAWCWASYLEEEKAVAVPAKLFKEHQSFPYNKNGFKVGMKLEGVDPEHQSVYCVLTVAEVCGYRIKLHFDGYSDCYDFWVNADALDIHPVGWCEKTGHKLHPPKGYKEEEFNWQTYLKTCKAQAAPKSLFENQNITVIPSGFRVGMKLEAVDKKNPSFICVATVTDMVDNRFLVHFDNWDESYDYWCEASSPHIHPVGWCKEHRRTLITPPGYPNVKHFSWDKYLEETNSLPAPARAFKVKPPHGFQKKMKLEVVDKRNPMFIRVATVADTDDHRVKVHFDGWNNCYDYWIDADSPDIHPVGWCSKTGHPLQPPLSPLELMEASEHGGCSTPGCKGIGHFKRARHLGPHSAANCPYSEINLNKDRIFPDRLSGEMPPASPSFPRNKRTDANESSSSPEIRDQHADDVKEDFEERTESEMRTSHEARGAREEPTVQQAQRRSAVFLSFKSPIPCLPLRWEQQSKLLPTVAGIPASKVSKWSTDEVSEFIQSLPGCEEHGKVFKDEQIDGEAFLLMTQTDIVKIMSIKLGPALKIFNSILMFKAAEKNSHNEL

Sequence of MBT domain-containing protein 1 (Q05BQ5 whole entry, the tested form may be a part): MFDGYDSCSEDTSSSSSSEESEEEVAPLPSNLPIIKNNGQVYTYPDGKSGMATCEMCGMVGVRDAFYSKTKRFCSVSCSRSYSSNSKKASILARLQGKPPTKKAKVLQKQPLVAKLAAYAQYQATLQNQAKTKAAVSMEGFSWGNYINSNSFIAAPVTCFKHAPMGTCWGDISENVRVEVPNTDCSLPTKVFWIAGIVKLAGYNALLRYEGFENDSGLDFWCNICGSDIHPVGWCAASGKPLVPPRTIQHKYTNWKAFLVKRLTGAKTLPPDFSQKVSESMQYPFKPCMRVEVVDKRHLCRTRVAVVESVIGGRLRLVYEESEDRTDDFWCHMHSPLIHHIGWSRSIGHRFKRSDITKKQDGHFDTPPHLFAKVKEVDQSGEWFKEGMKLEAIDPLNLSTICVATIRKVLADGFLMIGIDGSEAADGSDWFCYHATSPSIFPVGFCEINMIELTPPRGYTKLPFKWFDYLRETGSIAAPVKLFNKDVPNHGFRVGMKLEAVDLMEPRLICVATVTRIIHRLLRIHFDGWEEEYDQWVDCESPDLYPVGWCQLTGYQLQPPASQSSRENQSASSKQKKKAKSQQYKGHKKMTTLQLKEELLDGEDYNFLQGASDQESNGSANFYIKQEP
Sequence of PHD finger protein 23 (Q9BUL5 whole entry): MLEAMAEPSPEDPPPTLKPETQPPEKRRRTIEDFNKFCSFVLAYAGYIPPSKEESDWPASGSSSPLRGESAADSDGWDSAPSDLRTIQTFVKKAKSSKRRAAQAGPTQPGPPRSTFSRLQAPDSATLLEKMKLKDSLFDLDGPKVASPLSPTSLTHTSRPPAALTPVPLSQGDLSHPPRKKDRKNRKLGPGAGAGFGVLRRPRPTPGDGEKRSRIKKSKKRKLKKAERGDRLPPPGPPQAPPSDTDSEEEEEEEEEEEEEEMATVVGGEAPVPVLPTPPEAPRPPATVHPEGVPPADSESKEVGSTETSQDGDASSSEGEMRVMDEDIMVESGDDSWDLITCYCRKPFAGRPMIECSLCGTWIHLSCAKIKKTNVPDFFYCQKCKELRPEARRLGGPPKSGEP

| SMILES | IC50 (PHD finger protein 23) | IC50 [1] | IC50 [2] | IC50 [3] | IC50 [4] | IC50 [5] |
| --- | --- | --- | --- | --- | --- | --- |
| O=C(c1ccc(C(=O)N2CCC(N3CCCC3)CC2)c(Br)c1)N1CCC(N2CCCC2)CC1 | > 10 µM | > 10 µM | 7.8 µM | > 10 µM | > 10 µM | 0.12 µM |
| CCN1Cc2ccc(NC(=O)c3ccc(C(=O)N4CCC(C5CCCN5)CC4)cc3)cc2C1 (stereo not given) | > 10 µM | > 10 µM | > 10 µM | > 10 µM | > 10 µM | – |
| O=C(c1ccc(C(=O)N2CCC(C3CCCN3)CC2)cc1)N1CCC(C2CCCN2)CC1 (stereo not given) | > 10 µM | > 10 µM | 4 µM | > 10 µM | > 10 µM | 0.64 µM |
| O=C(c1ccc(C(=O)N2CCC3(CCNC3)CC2)cc1)N1CCC(N2CCCC2)CC1 | > 10 µM | > 10 µM | > 10 µM | > 10 µM | > 10 µM | 0.56 µM |
| CCN1Cc2ccc(NC(=O)c3ccc(C(=O)N4CCC(N5CCCC5)CC4)cc3)cc2C1 | > 10 µM | > 10 µM | > 10 µM | > 10 µM | > 10 µM | 0.37 µM |
| O=C(c1ccc(C(=O)N2CCC(N3CCCC3)CC2)c(NCc2ccccc2)c1)N1CCC(N2CCCC2)CC1 | > 10 µM | > 10 µM | > 10 µM | > 10 µM | > 10 µM | 0.039 µM |
| O=C(c1ccc(C(=O)N2CCC(N3CCCC3)CC2)c(-c2ccccc2)c1)N1CCC(N2CCCC2)CC1 | > 10 µM | > 10 µM | > 10 µM | > 10 µM | > 10 µM | 0.066 µM |
| O=C(c1ccc(C(=O)N2CC3CCC(C2)C3N2CCCC2)cc1)N1CC2CCC(C1)C2N1CCCC1 (stereo not given) | > 10 µM | > 10 µM | > 10 µM | > 10 µM | > 10 µM | 0.4 µM |
| O=C(c1ccc(C(=O)N2CCC(N3CCCCC3)CC2)cc1)N1CCC(N2CCCCC2)CC1 | > 10 µM | > 10 µM | 4.9 µM | > 10 µM | > 10 µM | > 10 µM |
| O=C(c1ccc(C(=O)N2CCC(N3CCCC3)CC2)cc1)N1CCC(C2CCCN2)CC1 (stereo not given) | > 10 µM | > 10 µM | – | > 10 µM | > 10 µM | 0.12 µM |
| O=C(c1ccc(C(=O)N2CCC(N3CCCC3)CC2)c(Oc2ccccc2)c1)N1CCC(N2CCCC2)CC1 | > 10 µM | > 10 µM | 9.3 µM | > 10 µM | > 10 µM | 0.058 µM |
| O=C(c1ccc(C(=O)N2CCC(N3CCCC3)CC2)cc1)N1CCCC(N2CCCC2)CC1 (stereo not given) | > 10 µM | > 10 µM | > 10 µM | > 10 µM | > 10 µM | 0.096 µM |
| O=C(c1ccc(C(=O)N2CCC(N3CCCC3)CC2)c(C(=O)N2CCC(N3CCCC3)CC2)c1)N1CCC(N2CCCC2)CC1 | > 10 µM | > 10 µM | > 10 µM | > 10 µM | > 10 µM | 0.12 µM |
| O=C(c1ccc(C(=O)N2CC3(CCNC3)C2)cc1)N1CCC(N2CCCC2)CC1 | > 10 µM | > 10 µM | > 10 µM | > 10 µM | > 10 µM | 3.6 µM |
| CCN1Cc2ccc(NC(=O)c3ccc(C(=O)N4CCC(C5CCCN5)CC4)c(Nc4ccccc4)c3)cc2C1 (stereo not given) | > 10 µM | > 10 µM | 5.1 µM | > 10 µM | > 10 µM | – |

More lines, main results first:

| IC50 (PHD finger protein 23) | IC50 [1] | IC50 [2] | IC50 [3] | SMILES | IC50 [4] | IC50 [5] |
| --- | --- | --- | --- | --- | --- | --- |
| > 10 µM | > 10 µM | > 10 µM | > 10 µM | O=C(c1ccc(C(=O)N2CCC(N3CCCC3)CC2)c([N+](=O)[O-])c1)N1CCC(N2CCCC2)CC1 | > 10 µM | 0.16 µM |
| > 10 µM | > 10 µM | > 10 µM | > 10 µM | O=C(c1ccc(C(=O)N2CCC3(CCNC3)C2)cc1)N1CCC(N2CCCC2)CC1 (stereo not given) | > 10 µM | 1.8 µM |
| > 10 µM | > 10 µM | 6.8 µM | > 10 µM | O=C(c1ccc(C(=O)N2CCC(N3CCCC3)CC2)c(Cc2ccccc2)c1)N1CCC(N2CCCC2)CC1 | > 10 µM | 0.048 µM |
| > 10 µM | > 10 µM | > 10 µM | > 10 µM | O=C(c1ccccc1C(=O)N1CCC(N2CCCC2)CC1)N1CCC(N2CCCC2)CC1 | > 10 µM | 1.1 µM |
| > 10 µM | > 10 µM | > 10 µM | > 10 µM | O=C(c1ccc(C(=O)N2CCC(N3CCCC3)CC2)o1)N1CCC(N2CCCC2)CC1 | > 10 µM | 0.53 µM |
| > 10 µM | > 10 µM | > 10 µM | > 10 µM | O=C(c1cncc(Br)c1)N1CCC(N2CCCC2)CC1 | > 10 µM | 3.1 µM |
| > 10 µM | > 10 µM | > 10 µM | > 10 µM | O=C(c1ccc2cc(C(=O)N3CCC(N4CCCC4)CC3)ccc2c1)N1CCC(N2CCCC2)CC1 | > 10 µM | 0.69 µM |
| > 10 µM | > 10 µM | > 10 µM | > 10 µM | CN(C)C1CCN(C(=O)c2ccc(C(=O)N3CCC(N4CCCC4)CC3)cc2)CC1 | > 10 µM | 0.31 µM |
| – | > 10 µM | 8.1 µM | > 10 µM | O=C(c1ccc(C(=O)N2CCC(N3CCCC3)CC2)cc1)N1CCC(C2CCCCC2)CC1 | > 10 µM | 2.4 µM |
